From ChEMBL document CHEMBL1123840, “Synthesis and evaluation of melphalan-containing N,N-dialkylenkephalin analogues as irreversible antagonists of the delta opioid receptor” (J Med Chem, 1987)
“And” between values parts separate entries of the source, which are not always exact repeats. Equal values may be shown once. Square brackets hold non-standard residues; d marks the D form. Peptide text beside a SMILES is read from it. * marks the point of attachment. Phe(4-N(CH2CH2Cl)2) = N[C@@H](Cc1ccc(N(CCCl)CCCl)cc1)C(=O)O; Tyr(Nα,Nα-allyl2) = C=CCN(CC=C)[C@@H](Cc1ccc(O)cc1)C(=O)*; Aib = CC(C)(N)C(=O)O

Assays:
[1] = biological target: Mu-type opioid receptor (Cavia porcellus) (UniProt P97266); assay: Ratio of IC50 of […] (agonist) after 10 min of incubation along with compound (antagonist) and IC50 of agonist in absence of compound for mu opioid receptor at 1 uM in GPI assay (Exp 2); assay type: functional
Mu-type opioid receptor (Cavia porcellus), sequence (P97266 whole entry): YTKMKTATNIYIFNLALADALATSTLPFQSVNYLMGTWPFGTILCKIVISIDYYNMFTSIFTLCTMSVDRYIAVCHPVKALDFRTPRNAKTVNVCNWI
Summary of the method: (§1)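 Reversible antagonism was measured in electrically stimulated isolated tissue (MVD or GPI) with the antagonist present. Agonists were morphine (μ), ethylketazocine (κ) and DADLE (δ). The value is the agonist IC50 with antagonist divided by the IC50 without it, i.e. the fold rightward shift of the agonist dose-response curve. Mean ± SEM, n = 3 unless otherwise noted.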

Cavia porcellus [2] = species on record: Cavia porcellus; assay: (§2) Reversible opioid agonist activity in the electrically stimulated guinea pig ileum(GPI) at 1 uM concentration (Exp 1); assay type: functional; settings: Cavia porcellus, Ileum
[3] = biological target: Mu-type opioid receptor (Cavia porcellus) (UniProt P97266); settings: 1 uM
[4] = biological target: Delta-type opioid receptor (Mus musculus) (UniProt P32300); assay: Ratio of IC50 of DADLE (agonist) after 10 min of incubation along with compound (antagonist) and IC50 of agonist in the absence of compound for delta opioid receptor at 1 uM in MVD assay; assay type: functional; summary of the method: as §1
Delta-type opioid receptor (Mus musculus), sequence (P32300 whole entry): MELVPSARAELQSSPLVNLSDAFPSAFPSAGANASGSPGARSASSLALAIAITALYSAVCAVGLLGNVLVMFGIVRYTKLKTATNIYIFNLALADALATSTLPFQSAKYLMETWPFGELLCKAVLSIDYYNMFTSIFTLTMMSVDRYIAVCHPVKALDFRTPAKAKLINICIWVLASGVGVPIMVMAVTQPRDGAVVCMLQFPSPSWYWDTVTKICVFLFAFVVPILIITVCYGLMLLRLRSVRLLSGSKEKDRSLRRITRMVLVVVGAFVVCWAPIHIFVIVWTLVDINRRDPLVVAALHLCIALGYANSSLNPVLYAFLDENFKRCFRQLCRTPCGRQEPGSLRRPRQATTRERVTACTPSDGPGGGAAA

[5] = biological target: Kappa-type opioid receptor (Cavia porcellus) (UniProt P41144); settings: 1 uM
Kappa-type opioid receptor (Cavia porcellus), sequence (P41144 whole entry): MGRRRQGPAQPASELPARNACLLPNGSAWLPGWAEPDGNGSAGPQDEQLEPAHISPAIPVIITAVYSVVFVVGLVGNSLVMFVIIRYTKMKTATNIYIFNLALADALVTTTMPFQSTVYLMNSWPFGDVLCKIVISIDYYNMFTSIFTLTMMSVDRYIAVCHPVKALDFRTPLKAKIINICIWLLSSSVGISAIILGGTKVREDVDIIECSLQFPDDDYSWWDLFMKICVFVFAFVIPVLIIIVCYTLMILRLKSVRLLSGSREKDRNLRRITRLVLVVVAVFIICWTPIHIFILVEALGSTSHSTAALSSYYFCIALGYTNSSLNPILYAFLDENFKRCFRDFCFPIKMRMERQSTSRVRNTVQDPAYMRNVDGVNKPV

[6] = biological target: Mu-type opioid receptor (Homo sapiens) (UniProt P35372); assay: Ratio of IC50 of […] (agonist) after 10 min of incubation along with compound (antagonist) and IC50 of agonist in absence of compound for mu opioid receptor at 1 uM in MVD assay; assay type: functional; settings: Mus musculus; summary of the method: as §1
Mu-type opioid receptor (Homo sapiens), sequence (P35372 whole entry): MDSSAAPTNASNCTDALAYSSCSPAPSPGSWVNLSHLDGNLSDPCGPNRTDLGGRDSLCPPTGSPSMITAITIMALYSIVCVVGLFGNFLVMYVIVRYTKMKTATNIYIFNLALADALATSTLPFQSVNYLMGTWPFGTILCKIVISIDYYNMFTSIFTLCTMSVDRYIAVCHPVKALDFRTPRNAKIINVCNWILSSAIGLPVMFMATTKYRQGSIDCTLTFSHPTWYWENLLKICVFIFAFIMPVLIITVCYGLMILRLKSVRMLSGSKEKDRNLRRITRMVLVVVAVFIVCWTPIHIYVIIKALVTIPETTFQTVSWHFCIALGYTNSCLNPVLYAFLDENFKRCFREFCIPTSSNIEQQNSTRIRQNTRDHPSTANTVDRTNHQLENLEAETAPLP

Mus musculus [7] = species on record: Mus musculus; assay: (§3) Reversible opioid agonist activity in the electrically stimulated mouse vas deferens(MVD) at 1 uM concentration; assay type: functional
[8] = biological target: Kappa-type opioid receptor (Cavia porcellus) (UniProt P41144); assay: Ratio of IC50 of ethylketazocine (agonist) after 10 min of incubation along with compound (antagonist) and IC50 of agonist in absence of compound for kappa opioid receptor at 1 uM in GPI assay (Exp 1); assay type: functional; summary of the method: as §1
Cavia porcellus [9] = species on record: Cavia porcellus; assay: (§4) Reversible opioid agonist activity in the electrically stimulated guinea pig ileum(GPI) at 1 uM concentration (Exp 2)
Cavia porcellus [10] = species on record: Cavia porcellus; assay: Reversible opioid agonist activity in the electrically stimulated guinea pig ileum(GPI) at 1 uM concentration (Experiment 2)
Cavia porcellus [11] = species on record: Cavia porcellus; assay: Reversible opioid agonist activity in the electrically stimulated guinea pig ileum(GPI) at 1 uM concentration (Experiment 1)
[12] = biological target: Kappa-type opioid receptor (Cavia porcellus) (UniProt P41144); assay: Ratio of IC50 of ethylketazocine (agonist) after 10 min of incubation along with compound (antagonist) and IC50 of agonist in absence of compound for Opioid receptor kappa 1 at 1 uM in GPI assay; assay type: functional; summary of the method: as §1
[13] = biological target: Delta-type opioid receptor (Mus musculus) (UniProt P32300); assay: Ratio of IC50 of DADLE (agonist) after 10 min of incubation along with compound (antagonist) and IC50 of agonist in the absence of compound for Opioid receptor delta 1 at 10 uM in MVD assay; assay type: functional; summary of the method: as §1
[14] = biological target: T1, Opioid receptor (Mus musculus) (UniProt P42866+P32300+P33534); assay: as §3; assay type: functional
T1 sequence (P32300 whole entry, looked up): as the sequence (P32300 whole entry) above
T1 sequence (P33534 whole entry, looked up): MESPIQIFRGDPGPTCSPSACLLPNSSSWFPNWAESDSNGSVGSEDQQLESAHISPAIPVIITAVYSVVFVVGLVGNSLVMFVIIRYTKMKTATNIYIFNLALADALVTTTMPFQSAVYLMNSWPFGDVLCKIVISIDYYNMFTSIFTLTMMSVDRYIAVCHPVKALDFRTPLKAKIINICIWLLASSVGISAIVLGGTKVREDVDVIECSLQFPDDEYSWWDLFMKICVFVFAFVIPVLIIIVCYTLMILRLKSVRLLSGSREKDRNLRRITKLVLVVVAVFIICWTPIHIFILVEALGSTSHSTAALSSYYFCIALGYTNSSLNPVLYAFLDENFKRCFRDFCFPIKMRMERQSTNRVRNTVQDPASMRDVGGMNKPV
T1 sequence (P42866 whole entry, looked up): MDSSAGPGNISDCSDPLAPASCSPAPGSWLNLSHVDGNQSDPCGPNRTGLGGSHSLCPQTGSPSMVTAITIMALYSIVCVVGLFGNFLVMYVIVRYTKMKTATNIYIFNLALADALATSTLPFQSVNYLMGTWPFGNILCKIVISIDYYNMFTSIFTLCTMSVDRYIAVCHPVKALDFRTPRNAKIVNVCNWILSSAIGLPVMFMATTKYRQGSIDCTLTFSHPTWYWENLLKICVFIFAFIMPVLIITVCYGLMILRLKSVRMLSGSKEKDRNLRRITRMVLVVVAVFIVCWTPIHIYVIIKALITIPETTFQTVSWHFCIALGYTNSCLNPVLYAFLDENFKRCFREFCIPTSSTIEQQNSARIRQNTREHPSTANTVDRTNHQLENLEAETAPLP

Mus musculus [15] = species on record: Mus musculus; assay: Ratio of IC50 of morphine (agonist) expossed to the compound for 10 min and then washed 30 times to Ratio of IC50 of morphine (agonist) prior to exposure to compound; assay type: functional
Summary of the method: (§5)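 Irreversible antagonism was measured in isolated tissue. The tissue was exposed to the compound for 10 min (30 min in some cases), then washed 30 times with fresh buffer to remove non-covalently bound ligand. Agonist IC50 was then redetermined. The ratio is this post-wash IC50 over the agonist IC50 in the same tissue before exposure. Mean ± SEM, n = 3 unless otherwise noted.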

[16] = biological target: Mu-type opioid receptor (Mus musculus) (UniProt P42866); assay: Ratio of IC50 of […] (agonist) after 10 min of incubation along with compound (antagonist) and IC50 of agonist in absence of compound for Opioid receptor mu 1 at 1 uM in MVD assay; assay type: functional; summary of the method: as §1
Mu-type opioid receptor (Mus musculus), sequence (P42866 whole entry): as the sequence (P42866 whole entry, looked up) above

[17] = biological target: Delta-type opioid receptor (Mus musculus) (UniProt P32300); assay: Ratio of IC50 of DADLE (agonist) after 10 min of incubation along with compound (antagonist) and IC50 of agonist in the absence of compound for Opioid receptor delta 1 at 1 uM in MVD assay; assay type: functional; summary of the method: as §1
[18] = biological target: T1, Opioid receptor (Mus musculus); assay: Reversible opioid agonist activity in the electrically stimulated mouse vas deferens(MVD) at 10 uM of concentration; assay type: functional
[19] = biological target: T2, Opioid receptors; mu/kappa/delta (Homo sapiens) (UniProt P41145+P41143+P35372); assay: as §4; assay type: functional, tissue-based; settings: Cavia porcellus, target entry is the homologue from another species
T2 sequence (P35372 whole entry, looked up): as the sequence (P35372 whole entry) above
T2 sequence (P41143 whole entry, looked up): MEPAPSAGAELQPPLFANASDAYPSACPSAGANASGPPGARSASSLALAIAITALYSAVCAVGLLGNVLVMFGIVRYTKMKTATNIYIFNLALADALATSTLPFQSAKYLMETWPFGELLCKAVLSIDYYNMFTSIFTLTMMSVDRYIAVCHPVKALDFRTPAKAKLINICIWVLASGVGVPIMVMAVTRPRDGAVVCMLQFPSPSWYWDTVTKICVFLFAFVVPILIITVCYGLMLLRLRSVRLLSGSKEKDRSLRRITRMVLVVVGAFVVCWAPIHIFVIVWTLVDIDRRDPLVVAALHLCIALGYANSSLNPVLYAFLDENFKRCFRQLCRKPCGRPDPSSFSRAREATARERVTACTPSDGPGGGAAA
T2 sequence (P41145 whole entry, looked up): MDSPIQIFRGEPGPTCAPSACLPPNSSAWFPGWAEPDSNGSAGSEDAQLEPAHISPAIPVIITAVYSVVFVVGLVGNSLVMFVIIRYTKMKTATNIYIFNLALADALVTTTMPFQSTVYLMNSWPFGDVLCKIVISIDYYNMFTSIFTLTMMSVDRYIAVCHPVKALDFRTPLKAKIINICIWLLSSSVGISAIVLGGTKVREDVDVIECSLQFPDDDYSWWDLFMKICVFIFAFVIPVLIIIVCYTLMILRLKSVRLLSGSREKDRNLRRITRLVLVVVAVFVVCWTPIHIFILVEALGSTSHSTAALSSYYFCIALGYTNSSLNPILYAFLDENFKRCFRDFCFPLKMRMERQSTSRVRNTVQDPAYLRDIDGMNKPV

Mus musculus [20] = species on record: Mus musculus; assay: Ratio of IC50 of DADLE (agonist) expossed to the compound for 10 min and then washed 30 times to Ratio of IC50 of morphine (agonist) prior to exposure to compound; assay type: functional; summary of the method: as §5
[21] = biological target: Mu-type opioid receptor (Cavia porcellus) (UniProt P97266); assay: Ratio of IC50 of […] (agonist) after 10 min of incubation along with compound (antagonist) and IC50 of agonist in absence of compound for Opioid receptor mu 1 at 1 uM in GPI assay; assay type: functional; summary of the method: as §1
[22] = biological target: T2, Opioid receptors; mu/kappa/delta (Homo sapiens); assay: as §2; assay type: functional, tissue-based; settings: Cavia porcellus, target entry is the homologue from another species
[23] = biological target: T2, Opioid receptors; mu/kappa/delta (Homo sapiens); assay: Reversible opioid agonist activity in the electrically stimulated guinea pig ileum(GPI) at 1 uM concentration (exp 1); assay type: functional, tissue-based; settings: Cavia porcellus, target entry is the homologue from another species
[24] = biological target: Mu-type opioid receptor (Cavia porcellus) (UniProt P97266); assay: Ratio of IC50 of […] (agonist) after 10 min of incubation along with compound (antagonist) and IC50 of agonist in absence of compound for Opioid receptor mu 1 at 1 uM in GPI assay (exp 1); assay type: functional; summary of the method: as §1
[25] = biological target: T2, Opioid receptors; mu/kappa/delta (Homo sapiens); assay: Reversible opioid agonist activity in the electrically stimulated guinea pig ileum(GPI) at 1 uM concentration (exp 2); assay type: functional, tissue-based; settings: Cavia porcellus, target entry is the homologue from another species
[26] = biological target: Mu-type opioid receptor (Cavia porcellus) (UniProt P97266); assay: Ratio of IC50 of […] (agonist) after 10 min of incubation along with compound (antagonist) and IC50 of agonist in absence of compound for Opioid receptor mu 1 at 1 uM in GPI assay (exp 2); assay type: functional; summary of the method: as §1
Mus musculus [27] = species on record: Mus musculus; assay: Ratio of IC50 of DADLE (agonist) exposed to the compound for 10 min and then washed 30 times to Ratio of IC50 of morphine (agonist) prior to exposure to compound; assay type: functional; summary of the method: as §5
[28] = biological target: Kappa-type opioid receptor (Cavia porcellus) (UniProt P41144); assay: Ratio of IC50 of ethylketazocine (agonist) after 10 min of incubation along with compound (antagonist) and IC50 of agonist in absence of compound for Opioid receptor kappa 1 at 1 uM in GPI assay (Exp 2); assay type: functional; summary of the method: as §1
[29] = biological target: Kappa-type opioid receptor (Cavia porcellus) (UniProt P41144); assay: Ratio of IC50 of ethylketazocine (agonist) after 10 min of incubation along with compound (antagonist) and IC50 of agonist in absence of compound for Opioid receptor kappa 1 at 1 uM in GPI assay (Exp 1); assay type: functional; summary of the method: as §1

SMILES | IC50 ratio [1] | IC50 ratio [3] | IC50 ratio [4] | IC50 ratio [6] | inhibition at 1 µM (Mus musculus [7]) | IC50 ratio [13] | inhibition [14] | IC50 ratio (Mus musculus [15]) | IC50 ratio [16] | IC50 ratio [17] | inhibition [18] | other results
C=CCN(CC=C)[C@@H](Cc1ccc(O)cc1)C(=O)NCC(=O)NCC(=O)N[C@@H](Cc1ccccc1)C(=O)N[C@@H](CC(C)C)C(=O)O ({Tyr(Nα,Nα-allyl2)}-GGFL-OH) | 1.1 | 0.8 | 2.7 | 0.8 | 10% |  |  |  |  |  |  | inhibition at 1 µM (Cavia porcellus [2]): -6.7%; IC50 ratio [5]: 1.1; IC50 ratio [8]: 0.6; inhibition at 1 µM (Cavia porcellus [9]): 0%
C=CCN(CC=C)[C@@H](Cc1ccc(O)cc1)C(=O)NCC(=O)NCC(=O)N[C@@H](Cc1ccc(N(CCCl)CCCl)cc1)C(=O)N[C@@H](CC(C)C)C(=O)O ({Tyr(Nα,Nα-allyl2)}-GG[Phe(4-N(CH2CH2Cl)2)]L-OH) | 1.1 and 1 | 0.6 | 1.2 | 1.1 | 4.2% |  |  |  |  |  |  | inhibition at 1 µM (Cavia porcellus [10]): 10%; inhibition at 1 µM (Cavia porcellus [11]): 23%
C=CCN(CC=C)[C@@H](Cc1ccc(O)cc1)C(=O)NC(C)(C)C(=O)NC(C)(C)C(=O)N[C@@H](Cc1ccccc1)C(=O)N[C@@H](CC(C)C)C(=O)O ({Tyr(Nα,Nα-allyl2)}-[Aib][Aib]FL-OH) |  |  |  |  |  | 147 | 8.4% | 0.8 | 0.8 | 15.6 | 15.8% | IC50 ratio [12]: 0.7 and 0.9; inhibition [19]: 37.8%; IC50 ratio (Mus musculus [20]): 5.5; IC50 ratio [21]: 0.5 and 0.6; inhibition [22]: 16.2%
C=CCN(CC=C)[C@@H](Cc1ccc(O)cc1)C(=O)NC(C)(C)C(=O)NC(C)(C)C(=O)N[C@@H](Cc1ccc(N(CCCl)CCCl)cc1)C(=O)N[C@@H](CC(C)C)C(=O)O ({Tyr(Nα,Nα-allyl2)}-[Aib][Aib][Phe(4-N(CH2CH2Cl)2)]L-OH) |  |  |  |  |  | 19.4 | 20.6% | 3 | 2.2 | 5 | 16.8% | inhibition [23]: 8.1%; IC50 ratio [24]: 0.6; inhibition [25]: 14.7%; IC50 ratio [26]: 1; IC50 ratio (Mus musculus [27]): 2.9; IC50 ratio [28]: 0.6; IC50 ratio [29]: 0.3
